Measurements published in ChEMBL document CHEMBL2440058, “Synthesis and structure-activity relationship studies of novel dihydropyridones as androgen receptor modulators” (J Med Chem, 2013).
The source made the active and inactive calls.

biological target: T1, Androgen receptor (Homo sapiens) (UniProt P10275); assay: Inhibition of androgen receptor in human LNCAP cells assessed as decrease in PSA mRNA expression at 5 uM by RT-PCR analysis relative to control; format: cell-based
T1 sequence (whole entry): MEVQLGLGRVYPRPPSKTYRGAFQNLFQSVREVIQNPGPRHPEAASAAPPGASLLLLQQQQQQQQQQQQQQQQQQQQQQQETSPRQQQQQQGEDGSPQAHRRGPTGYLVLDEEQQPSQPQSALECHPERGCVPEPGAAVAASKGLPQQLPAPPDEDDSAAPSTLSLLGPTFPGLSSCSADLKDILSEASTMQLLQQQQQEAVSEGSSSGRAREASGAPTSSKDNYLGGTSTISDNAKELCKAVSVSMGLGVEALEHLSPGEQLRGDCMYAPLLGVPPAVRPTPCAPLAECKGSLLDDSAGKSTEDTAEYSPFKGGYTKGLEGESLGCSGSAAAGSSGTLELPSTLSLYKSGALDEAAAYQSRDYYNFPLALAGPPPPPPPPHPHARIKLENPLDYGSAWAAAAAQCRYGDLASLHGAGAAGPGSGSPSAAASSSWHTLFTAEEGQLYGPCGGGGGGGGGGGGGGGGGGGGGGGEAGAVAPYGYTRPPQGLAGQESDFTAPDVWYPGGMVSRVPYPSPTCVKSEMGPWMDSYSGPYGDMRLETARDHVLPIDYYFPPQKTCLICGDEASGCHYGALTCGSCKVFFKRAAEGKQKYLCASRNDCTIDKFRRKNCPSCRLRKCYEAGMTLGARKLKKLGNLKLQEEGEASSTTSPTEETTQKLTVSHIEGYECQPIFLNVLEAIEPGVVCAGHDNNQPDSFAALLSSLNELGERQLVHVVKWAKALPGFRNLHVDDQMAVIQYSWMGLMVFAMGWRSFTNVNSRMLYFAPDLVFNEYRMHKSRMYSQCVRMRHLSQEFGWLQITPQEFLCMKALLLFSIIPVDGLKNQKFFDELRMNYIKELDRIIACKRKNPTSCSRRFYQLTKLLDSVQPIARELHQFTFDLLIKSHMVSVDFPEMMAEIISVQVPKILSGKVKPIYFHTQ
In short: (§1)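 LNCaP cells grown in RPMI 1640 with 10% FBS at 37°C. Transcript levels measured by real-time RT-PCR with rRNA as the reference gene. Relative RNA calculated from threshold cycles by the comparative Ct method.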

SMILES | inhibition
O=C(O[C@H]1C(=O)C=CN(C(=O)Oc2ccccc2)[C@@H]1c1cc(F)cc(F)c1)c1ccc(F)cc1C(F)(F)F (racemic) | Active
O=C(O[C@H]1C(=O)C=CN(C(=O)Oc2ccccc2)[C@@H]1c1ccc2c(c1)OCO2)c1ccc(F)cc1C(F)(F)F (racemic) | Active
O=C(O[C@H]1C(=O)C=CN(C(=O)Oc2ccccc2)[C@@H]1c1cccc(-c2ccccc2)c1)c1ccc(F)cc1C(F)(F)F (racemic) | Active
O=C(O[C@H]1C(=O)C=CN(C(=O)Oc2ccccc2)[C@@H]1c1ccccc1)c1ccc(F)cc1C(F)(F)F (racemic) | Active
O=C1C=CN(C(=O)Oc2ccccc2)[C@H](c2ccc(-c3ccccc3)cc2)C1 (racemic) | 90%
O=C1C=CN(C(=O)Oc2ccccc2)[C@H](c2ccc3c(c2)OCO3)[C@H]1O (racemic) | 90%
O=C1C=CN(C(=O)Oc2ccccc2)[C@H](c2cccc(-c3ccccc3)c2)[C@H]1O (racemic) | 90%
O=C1C=CN(C(=O)Oc2ccccc2)[C@H](c2ccccc2)C1 (racemic) | 90%
O=C1C=CN(C(=O)Oc2ccccc2)[C@H](c2ccccc2)[C@H]1O (racemic) | 90%
O=C1C=CN(C(=O)c2ccccc2)[C@H](c2ccccc2)[C@H]1O (racemic) | 90%
O=C1C=CN[C@H](c2ccccc2)[C@H]1O (racemic) | 90%

The remaining lines, values ahead:

inhibition | SMILES
Active | N#Cc1cccc(C(=O)O[C@H]2C(=O)C=CN(C(=O)/C=C/c3ccccc3)[C@@H]2c2ccccc2)c1 (racemic)
Active | O=C(/C=C/c1cccc(C(F)(F)F)c1)O[C@H]1C(=O)C=CN(C(=O)/C=C/c2ccccc2)[C@@H]1c1ccccc1 (racemic)
Active | O=C(Cc1ccccc1)O[C@H]1C(=O)C=CN(C(=O)/C=C/c2ccccc2)[C@@H]1c1ccccc1 (racemic)
Active | O=C(O[C@H]1C(=O)C=CN(C(=O)/C=C/c2ccccc2)[C@@H]1c1ccccc1)C1CC1 (racemic)
Active | O=C(O[C@H]1C(=O)C=CN(C(=O)/C=C/c2ccccc2)[C@@H]1c1ccccc1)c1ccc(Cl)cc1 (racemic)
Active | O=C(O[C@H]1C(=O)C=CN(C(=O)/C=C/c2ccccc2)[C@@H]1c1ccccc1)c1ccccc1C(F)(F)F (racemic)
90% | O=C(O[C@H]1C(=O)C=CN(C(=O)c2ccccc2)[C@@H]1c1ccccc1)c1ccc(F)cc1C(F)(F)F (racemic)
Active | O=C1C=CN(C(=O)/C=C/c2ccccc2)[C@H](c2ccccc2)[C@H]1O (racemic)

biological target: T1, Androgen receptor (Homo sapiens); assay: Inhibition of androgen receptor in human LNCAP cells assessed as decrease in TMPRSS2 mRNA expression at 5 uM by RT-PCR analysis relative to control; format: cell-based; in short: as §1

SMILES | inhibition
O=C(O[C@H]1C(=O)C=CN(C(=O)Oc2ccccc2)[C@@H]1c1cc(F)cc(F)c1)c1ccc(F)cc1C(F)(F)F (racemic) | Active
O=C(O[C@H]1C(=O)C=CN(C(=O)Oc2ccccc2)[C@@H]1c1ccc2c(c1)OCO2)c1ccc(F)cc1C(F)(F)F (racemic) | Active
O=C(O[C@H]1C(=O)C=CN(C(=O)Oc2ccccc2)[C@@H]1c1cccc(-c2ccccc2)c1)c1ccc(F)cc1C(F)(F)F (racemic) | Active
O=C(O[C@H]1C(=O)C=CN(C(=O)Oc2ccccc2)[C@@H]1c1ccccc1)c1ccc(F)cc1C(F)(F)F (racemic) | Active
O=C1C=CN(C(=O)Oc2ccccc2)[C@H](c2ccc(-c3ccccc3)cc2)C1 (racemic) | 90%
O=C1C=CN(C(=O)Oc2ccccc2)[C@H](c2ccc3c(c2)OCO3)[C@H]1O (racemic) | 90%
O=C1C=CN(C(=O)Oc2ccccc2)[C@H](c2cccc(-c3ccccc3)c2)[C@H]1O (racemic) | 90%
O=C1C=CN(C(=O)Oc2ccccc2)[C@H](c2ccccc2)C1 (racemic) | 90%
O=C1C=CN(C(=O)Oc2ccccc2)[C@H](c2ccccc2)[C@H]1O (racemic) | 90%
O=C1C=CN(C(=O)c2ccccc2)[C@H](c2ccccc2)[C@H]1O (racemic) | 90%
O=C1C=CN[C@H](c2ccccc2)[C@H]1O (racemic) | 90%

Further lines, results first:

inhibition | SMILES
Active | N#Cc1cccc(C(=O)O[C@H]2C(=O)C=CN(C(=O)/C=C/c3ccccc3)[C@@H]2c2ccccc2)c1 (racemic)
Active | O=C(/C=C/c1cccc(C(F)(F)F)c1)O[C@H]1C(=O)C=CN(C(=O)/C=C/c2ccccc2)[C@@H]1c1ccccc1 (racemic)
Active | O=C(Cc1ccccc1)O[C@H]1C(=O)C=CN(C(=O)/C=C/c2ccccc2)[C@@H]1c1ccccc1 (racemic)
Active | O=C(O[C@H]1C(=O)C=CN(C(=O)/C=C/c2ccccc2)[C@@H]1c1ccccc1)C1CC1 (racemic)
Active | O=C(O[C@H]1C(=O)C=CN(C(=O)/C=C/c2ccccc2)[C@@H]1c1ccccc1)c1ccc(Cl)cc1 (racemic)
Active | O=C(O[C@H]1C(=O)C=CN(C(=O)/C=C/c2ccccc2)[C@@H]1c1ccccc1)c1ccccc1C(F)(F)F (racemic)
90% | O=C(O[C@H]1C(=O)C=CN(C(=O)c2ccccc2)[C@@H]1c1ccccc1)c1ccc(F)cc1C(F)(F)F (racemic)
Active | O=C1C=CN(C(=O)/C=C/c2ccccc2)[C@H](c2ccccc2)[C@H]1O (racemic)
